Tested on: U2OS
Experiment: Multiplex assay against U2OS
Type: toxicity, cell-based
Settings: human
Outline: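 Cells were classed with CellPathfinder machine-learning gating, first as Hoechst high-intensity objects or normal cells, then (normal cells) as healthy, pyknosed or fragmented nuclei, and finally (pyknosed cells) as mitotic or apoptotic. Staining of live cells at seeding used Hoechst33342, BioTracker Green Microtubule Cytoskeleton Dye, MitoTracker Red and Annexin V Alexa Fluor 680, with imaging on a CQ1 microscope at 37°C and 5% CO2 after compound addition. Tubulin, mitochondrial-mass and membrane-permeability phenotypes are per cents of healthy-nucleus cells.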

[1] = 12 h, 1 µM, compound concentration 1 uM, replicate 1
[2] = 12 h, 1 µM, compound concentration 1 uM, replicate 2
[3] = 12 h, 10 µM, compound concentration 10 uM, replicate 1
[4] = 12 h, 10 µM, compound concentration 10 uM, replicate 2
[5] = 24 h, 1 µM, compound concentration 1 uM, replicate 1
[6] = 24 h, 1 µM, compound concentration 1 uM, replicate 2
[7] = 24 h, 10 µM, compound concentration 10 uM, replicate 1
[8] = 24 h, 10 µM, compound concentration 10 uM, replicate 2
[9] = 48 h, 1 µM, compound concentration 1 uM, replicate 1
[10] = 48 h, 1 µM, compound concentration 1 uM, replicate 2
[11] = 48 h, 10 µM, compound concentration 10 uM, replicate 1
[12] = 48 h, 10 µM, compound concentration 10 uM, replicate 2

Q: For Cc1ccc(C(C)(O)c2nc3ccccc3s2)c(C)c1 (centres undefined), which “Population Apoptotic (%)” value [1] is on record?
A: The value was 86%.

Q: And the “Population Fragmented Nuclei (%)” value [1]?
A: Its value is 19%.

Q: And the “Population Healthy Nuclei (%)” value [1]?
A: The value was 70%.

Q: What about the “Population Hoechst High Intensity Objects (%)” value [1] of the same compound?
A: The value was 3%.

Q: And the “Population Membrane Permeable-Phenotype (%)” value [1]?
A: The value was 4%.

Q: What about the “Population Mitochondria Different-Phenotype (%)” value [1] of the same compound?
A: Its value is 1%.

Q: And the “Population Mitotic Cells (%)” value [1]?
A: Its value is 13%.

Q: And the “Population Normal (%)” value [1]?
A: The value was 96%.

Q: What about the “Population Pyknosed Nuclei (%)” value [1] of the same compound?
A: Its value is 9%.

Q: What about the “Population Tubulin-Different-Phenotype (%)” value [1] of the same compound?
A: Its value is 2%.

Q: And the “Total Cell Count” value [1]?
A: Its value is 249.

Q: And the “Population Apoptotic (%)” value [2]?
A: Its value is 100%.

Q: And the “Population Fragmented Nuclei (%)” value [2]?
A: Its value is 17%.

Q: And the “Population Healthy Nuclei (%)” value [2]?
A: The value was 78%.

Q: And the “Population Hoechst High Intensity Objects (%)” value [2]?
A: The value was 0%.

Q: What about the “Population Membrane Permeable-Phenotype (%)” value [2] of the same compound?
A: Its value is 9%.

Q: What about the “Population Mitochondria Different-Phenotype (%)” value [2] of the same compound?
A: The value was 4%.

Q: What about the “Population Mitotic Cells (%)” value [2] of the same compound?
A: The value was 0%.

Q: What about the “Population Normal (%)” value [2] of the same compound?
A: Its value is 99%.

Q: And the “Population Pyknosed Nuclei (%)” value [2]?
A: Its value is 3%.

Q: What about the “Population Tubulin-Different-Phenotype (%)” value [2] of the same compound?
A: Its value is 5%.

Q: And the “Total Cell Count” value [2]?
A: Its value is 141.

Q: What about the “Population Apoptotic (%)” value [3] of the same compound?
A: Its value is 100%.

Q: And the “Population Fragmented Nuclei (%)” value [3]?
A: The value was 25%.

Q: What about the “Population Healthy Nuclei (%)” value [3] of the same compound?
A: Its value is 67%.

Q: What about the “Population Hoechst High Intensity Objects (%)” value [3] of the same compound?
A: Its value is 2%.

Q: What about the “Population Membrane Permeable-Phenotype (%)” value [3] of the same compound?
A: Its value is 9%.

Q: What about the “Population Mitochondria Different-Phenotype (%)” value [3] of the same compound?
A: Its value is 3%.

Q: And the “Population Mitotic Cells (%)” value [3]?
A: The value was 0%.

Q: And the “Population Normal (%)” value [3]?
A: Its value is 97%.

Q: And the “Population Pyknosed Nuclei (%)” value [3]?
A: The value was 6%.

Q: And the “Population Tubulin-Different-Phenotype (%)” value [3]?
A: The value was 3%.

Q: What about the “Total Cell Count” value [3] of the same compound?
A: The value was 234.

Q: And the “Population Apoptotic (%)” value [4]?
A: The value was 66%.

Q: What about the “Population Fragmented Nuclei (%)” value [4] of the same compound?
A: The value was 18%.

Q: And the “Population Healthy Nuclei (%)” value [4]?
A: Its value is 77%.

Q: What about the “Population Hoechst High Intensity Objects (%)” value [4] of the same compound?
A: Its value is 4%.

Q: What about the “Population Membrane Permeable-Phenotype (%)” value [4] of the same compound?
A: Its value is 3%.

Q: What about the “Population Mitochondria Different-Phenotype (%)” value [4] of the same compound?
A: Its value is 1%.

Q: And the “Population Mitotic Cells (%)” value [4]?
A: Its value is 33%.

Q: What about the “Population Normal (%)” value [4] of the same compound?
A: Its value is 95%.

Q: What about the “Population Pyknosed Nuclei (%)” value [4] of the same compound?
A: The value was 3%.

Q: What about the “Population Tubulin-Different-Phenotype (%)” value [4] of the same compound?
A: Its value is 1%.

Q: And the “Total Cell Count” value [4]?
A: The value was 89.

Q: What about the “Population Apoptotic (%)” value [5] of the same compound?
A: Its value is 92%.

Q: And the “Population Fragmented Nuclei (%)” value [5]?
A: The value was 22%.

Q: What about the “Population Healthy Nuclei (%)” value [5] of the same compound?
A: Its value is 69%.

Q: And the “Population Hoechst High Intensity Objects (%)” value [5]?
A: The value was 1%.

Q: And the “Population Membrane Permeable-Phenotype (%)” value [5]?
A: Its value is 4%.

Q: What about the “Population Mitochondria Different-Phenotype (%)” value [5] of the same compound?
A: The value was 0%.

Q: What about the “Population Mitotic Cells (%)” value [5] of the same compound?
A: The value was 7%.

Q: And the “Population Normal (%)” value [5]?
A: Its value is 98%.

Q: And the “Population Pyknosed Nuclei (%)” value [5]?
A: Its value is 8%.

Q: And the “Population Tubulin-Different-Phenotype (%)” value [5]?
A: Its value is 3%.

Q: And the “Total Cell Count” value [5]?
A: Its value is 327.

Q: What about the “Population Apoptotic (%)” value [6] of the same compound?
A: The value was 90%.

Q: And the “Population Fragmented Nuclei (%)” value [6]?
A: Its value is 13%.

Q: What about the “Population Healthy Nuclei (%)” value [6] of the same compound?
A: Its value is 80%.

Q: What about the “Population Hoechst High Intensity Objects (%)” value [6] of the same compound?
A: The value was 0%.

Q: What about the “Population Membrane Permeable-Phenotype (%)” value [6] of the same compound?
A: Its value is 6%.

Q: And the “Population Mitochondria Different-Phenotype (%)” value [6]?
A: Its value is 3%.

Q: And the “Population Mitotic Cells (%)” value [6]?
A: The value was 10%.

Q: What about the “Population Normal (%)” value [6] of the same compound?
A: The value was 99%.

Q: What about the “Population Pyknosed Nuclei (%)” value [6] of the same compound?
A: Its value is 6%.

Q: And the “Population Tubulin-Different-Phenotype (%)” value [6]?
A: Its value is 4%.

Q: And the “Total Cell Count” value [6]?
A: Its value is 159.

Q: What about the “Population Apoptotic (%)” value [7] of the same compound?
A: The value was 88%.

Q: What about the “Population Fragmented Nuclei (%)” value [7] of the same compound?
A: Its value is 22%.

Q: What about the “Population Healthy Nuclei (%)” value [7] of the same compound?
A: Its value is 71%.

Q: And the “Population Hoechst High Intensity Objects (%)” value [7]?
A: The value was 1%.

Q: And the “Population Membrane Permeable-Phenotype (%)” value [7]?
A: The value was 5%.

Q: And the “Population Mitochondria Different-Phenotype (%)” value [7]?
A: Its value is 3%.

Q: And the “Population Mitotic Cells (%)” value [7]?
A: The value was 11%.

Q: What about the “Population Normal (%)” value [7] of the same compound?
A: Its value is 98%.

Q: What about the “Population Pyknosed Nuclei (%)” value [7] of the same compound?
A: Its value is 6%.

Q: What about the “Population Tubulin-Different-Phenotype (%)” value [7] of the same compound?
A: Its value is 3%.

Q: And the “Total Cell Count” value [7]?
A: Its value is 272.

Q: What about the “Population Apoptotic (%)” value [8] of the same compound?
A: The value was 75%.

Q: And the “Population Fragmented Nuclei (%)” value [8]?
A: The value was 16%.

Q: And the “Population Healthy Nuclei (%)” value [8]?
A: The value was 75%.

Q: And the “Population Hoechst High Intensity Objects (%)” value [8]?
A: The value was 4%.

Q: What about the “Population Membrane Permeable-Phenotype (%)” value [8] of the same compound?
A: The value was 3%.

Q: And the “Population Mitochondria Different-Phenotype (%)” value [8]?
A: The value was 1%.

Q: And the “Population Mitotic Cells (%)” value [8]?
A: The value was 25%.

Q: What about the “Population Normal (%)” value [8] of the same compound?
A: Its value is 95%.

Q: What about the “Population Pyknosed Nuclei (%)” value [8] of the same compound?
A: Its value is 7%.

Q: What about the “Total Cell Count” value [8] of the same compound?
A: Its value is 113.

Q: And the “Population Apoptotic (%)” value [9]?
A: The value was 88%.

Q: And the “Population Fragmented Nuclei (%)” value [9]?
A: The value was 16%.

Q: And the “Population Healthy Nuclei (%)” value [9]?
A: The value was 74%.

Q: And the “Population Hoechst High Intensity Objects (%)” value [9]?
A: The value was 2%.

Q: And the “Population Membrane Permeable-Phenotype (%)” value [9]?
A: The value was 5%.

Q: What about the “Population Mitochondria Different-Phenotype (%)” value [9] of the same compound?
A: Its value is 2%.

Q: And the “Population Mitotic Cells (%)” value [9]?
A: Its value is 11%.

Q: And the “Population Normal (%)” value [9]?
A: Its value is 97%.

Q: What about the “Population Pyknosed Nuclei (%)” value [9] of the same compound?
A: Its value is 9%.

Q: And the “Population Tubulin-Different-Phenotype (%)” value [9]?
A: Its value is 2%.

Q: And the “Total Cell Count” value [9]?
A: Its value is 442.

Q: And the “Population Apoptotic (%)” value [10]?
A: Its value is 94%.

Q: And the “Population Fragmented Nuclei (%)” value [10]?
A: Its value is 15%.

Q: What about the “Population Healthy Nuclei (%)” value [10] of the same compound?
A: Its value is 76%.

Q: And the “Population Hoechst High Intensity Objects (%)” value [10]?
A: The value was 3%.

Q: What about the “Population Membrane Permeable-Phenotype (%)” value [10] of the same compound?
A: The value was 6%.

Q: What about the “Population Mitochondria Different-Phenotype (%)” value [10] of the same compound?
A: The value was 3%.

Q: And the “Population Mitotic Cells (%)” value [10]?
A: Its value is 5%.

Q: And the “Population Normal (%)” value [10]?
A: Its value is 96%.

Q: And the “Population Pyknosed Nuclei (%)” value [10]?
A: Its value is 8%.

Q: And the “Population Tubulin-Different-Phenotype (%)” value [10]?
A: Its value is 5%.

Q: And the “Total Cell Count” value [10]?
A: Its value is 215.

Q: And the “Population Apoptotic (%)” value [11]?
A: Its value is 96%.

Q: What about the “Population Fragmented Nuclei (%)” value [11] of the same compound?
A: Its value is 23%.

Q: And the “Population Healthy Nuclei (%)” value [11]?
A: Its value is 69%.

Q: And the “Population Hoechst High Intensity Objects (%)” value [11]?
A: The value was 2%.

Q: What about the “Population Membrane Permeable-Phenotype (%)” value [11] of the same compound?
A: Its value is 6%.

Q: And the “Population Mitochondria Different-Phenotype (%)” value [11]?
A: The value was 1%.

Q: What about the “Population Mitotic Cells (%)” value [11] of the same compound?
A: The value was 3%.

Q: And the “Population Normal (%)” value [11]?
A: The value was 97%.

Q: And the “Population Pyknosed Nuclei (%)” value [11]?
A: The value was 7%.

Q: What about the “Population Tubulin-Different-Phenotype (%)” value [11] of the same compound?
A: The value was 4%.

Q: And the “Total Cell Count” value [11]?
A: Its value is 365.

Q: And the “Population Apoptotic (%)” value [12]?
A: Its value is 85%.

Q: What about the “Population Fragmented Nuclei (%)” value [12] of the same compound?
A: The value was 11%.

Q: What about the “Population Healthy Nuclei (%)” value [12] of the same compound?
A: The value was 83%.

Q: And the “Population Hoechst High Intensity Objects (%)” value [12]?
A: The value was 5%.

Q: And the “Population Membrane Permeable-Phenotype (%)” value [12]?
A: The value was 5%.

Q: What about the “Population Mitotic Cells (%)” value [12] of the same compound?
A: The value was 14%.

Q: What about the “Population Normal (%)” value [12] of the same compound?
A: Its value is 94%.

Q: And the “Population Pyknosed Nuclei (%)” value [12]?
A: Its value is 5%.

Q: What about the “Total Cell Count” value [12] of the same compound?
A: The value was 147.
